{"source": "ChEMBL document CHEMBL5252546", "about": "“Salutaxel, a Conjugate of Docetaxel and a Muramyl Dipeptide (MDP) Analogue, Acts as Multifunctional Prodrug That Inhibits Tumor Growth and Metastasis” (J Med Chem, 2018)", "key": {"4T1 [1]": {"tested_on": "4T1", "test": "Antitumor activity against mouse 4T1 cells implanted in BALB/c mouse assessed as decrease in spleen MDSC cells at 5.7 mg/kg,iv administrated in presence of compound 5b measured after 28 days (reference value: 38%)", "assay_type": "functional", "set-up": "scale not given: the % may be the effect or the level left", "details": "time 28 day", "how_it_was_run": "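Splenocytes taken from 4T1 fat-pad tumor-bearing BALB/c mice after 28 days of tumor growth with weekly iv dosing. Cells stained with anti-CD11b PE and anti-Gr-1 FITC, and the Gr-1+CD11b+ percentage scored by flow cytometry. Eight mice per treated group, five naive. Mean ± SEM.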"}, "4T1 [2]": {"tested_on": "4T1", "test": "Antitumor activity against mouse 4T1 cells implanted in BALB/c mouse assessed as decrease in tumor MMP2 expression level at 5.7 mg/kg,iv administrated once per week for 4 weeks in presence of MDA-205 by western blot assay", "assay_type": "functional, organism-based", "how_it_was_run": "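4T1 cells injected into mammary fat pads of BALB/c mice. Saline vehicle or test article given iv once weekly for 4 weeks. Spleen, lung and tumor lysates immunoblotted for MMP2/MMP9 with β-actin as loading control. Bands averaged over five mice per group, representative of two independent experiments.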"}, "4T1 [3]": {"tested_on": "4T1", "test": "Antitumor activity against mouse 4T1 cells implanted in BALB/c mouse assessed as decrease in lung metastasis at 5.7 mg/kg,iv administrated once per week for 4 weeks by H and E staining based assay", "assay_type": "functional, organism-based", "how_it_was_run": "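BALB/c mice bearing orthotopic mammary fat pad 4T1 tumors, dosed iv weekly for 4 weeks with saline vehicle as control. Lung sections stained with hematoxylin and eosin and examined by light microscopy at 40× for metastasis, inflammatory infiltration and alveolar wall thickening.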"}, "4T1 [4]": {"tested_on": "4T1", "test": "Antitumor activity against mouse 4T1 cells implanted in BALB/c mouse assessed as decrease in serum TIMP-1 level at 5.7 mg/kg,iv administrated once per week for 4 weeks in presence of MDA-205 by ELISA", "assay_type": "functional, organism-based"}, "4T1 [5]": {"tested_on": "4T1", "test": "Antitumor activity against mouse 4T1 cells implanted in BALB/c mouse assessed as decrease in tumor MMP9 expression level at 5.7 mg/kg,iv administrated once per week for 4 weeks in presence of compound 5b by western blot assay", "assay_type": "functional, organism-based", "how_it_was_run": "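Tumour-bearing BALB/c mice (4T1 cells into mammary fat pad) given iv saline vehicle or test agents once weekly for 4 weeks. Tumours excised and probed by western blot for MMP9, MMP2 and NOD1, β-actin as loading control. Bands averaged over five mice per group; representative of two independent experiments.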"}, "4T1 [6]": {"tested_on": "4T1", "test": "Antitumor activity against mouse 4T1 cells implanted in BALB/c mouse assessed as increase in spleen NOD1 expression level at 5 to 20 mg/kg,iv administrated once per week for 4 weeks by western blot assay", "assay_type": "functional, organism-based", "details": "dose 5-20 mg/kg", "how_it_was_run": "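4T1 fat-pad model in BALB/c mice, iv once weekly for 4 weeks; MMP9, MMP2 and NOD1 in spleen, lung and tumour by western blot, β-actin loading control; bands averaged over five mice per group, representative of two independent experiments.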"}, "[7]": {"test": "Volume of distribution at steady state in male rat at 8 mg/kg,iv measured upto 24 hrs", "assay_type": "ADME, organism-based", "details": "in vivo, read-out: Vdss"}, "[8]": {"test": "Stability in rat hepatocyte assessed as compound remaining at 3 uM incubated upto 120 mins", "assay_type": "ADME, cell-based", "details": "hepatocytes, 2 h"}, "[9]": {"test": "Stability in monkey hepatocyte assessed as compound remaining at 3 uM incubated upto 120 mins", "assay_type": "ADME, cell-based, Macaca mulatta", "details": "rhesus monkey, hepatocytes, 2 h"}, "[10]": {"test": "Drug metabolism in rat bile assessed as metabolite MDA-205 formation at 4 mg/kg,iv measured after 24 hrs", "assay_type": "ADME, organism-based", "details": "in vivo"}, "[11]": {"test": "Half life in female rat at 2 mg/kg,iv measured upto 24 hrs", "assay_type": "ADME, organism-based", "details": "in vivo"}, "4T1 [12]": {"tested_on": "4T1", "test": "Antitumor activity against mouse 4T1 cells implanted in BALB/c mouse assessed as decrease in serum IL-6 level at 20 mg/kg,iv administrated once per week for 4 weeks by ELISA", "assay_type": "functional, organism-based", "how_it_was_run": "(§1)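 4T1 fat-pad model in BALB/c mice, iv 5–20 mg/kg once weekly for 4 weeks, with vehicle and naive groups; serum MMP9, TIMP-1, IL-6 and S100A9 measured by mouse ELISA kits.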"}, "[13]": {"test": "Drug concentration in rat plasma at 4 mg/kg,iv measured after 24 hrs", "assay_type": "ADME, organism-based", "details": "in vivo", "how_it_was_run": "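Rats received 4 mg/kg iv. Parent drug and released docetaxel were assayed in tissues and plasma from the first sampling at 0.25 h to 24 h. The lower limit of quantitation was 200 ng/g.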"}, "4T1 [14]": {"tested_on": "4T1", "test": "Antitumor activity against mouse 4T1 cells implanted in BALB/c mouse assessed as decrease in serum TIMP-1 level at 20 mg/kg,iv administrated once per week for 4 weeks by ELISA", "assay_type": "functional, organism-based", "how_it_was_run": "as §1"}, "[15]": {"test": "Toxicity in HaM/ICR mouse assessed as effect on motor coordination at 5 to 20 mg/kg,iv", "assay_type": "organism-based", "details": "in vivo, dose 5-20 mg/kg"}, "[16]": {"test": "Drug metabolism in rat feces assessed as metabolite MDA-205 formation at 4 mg/kg,iv measured after 24 hrs", "assay_type": "ADME, organism-based", "details": "in vivo"}, "[17]": {"test": "Stability in dog hepatocyte assessed as compound remaining at 3 uM incubated upto 120 mins", "assay_type": "ADME, cell-based, Canis lupus familiaris", "details": "hepatocytes, 2 h"}, "[18]": {"test": "Tmax in male Beagle dog at 2 mg/kg,iv measured upto 24 hrs", "assay_type": "ADME, organism-based, Canis lupus familiaris", "details": "in vivo"}, "[19]": {"test": "Tmax in female rat at 8 mg/kg,iv measured upto 24 hrs", "assay_type": "ADME, organism-based", "details": "in vivo"}, "[20]": {"test": "Prodrug conversion in mouse plasma implanted with mouse 4T1 cells assessed as MRT of docetaxel at 4 mg/kg,iv measured upto 72 hrs", "assay_type": "ADME, organism-based", "details": "in vivo"}, "[21]": {"test": "Half life in Beagle dog at 1 mg/kg,iv measured upto 24 hrs", "assay_type": "ADME, organism-based, Canis lupus familiaris", "details": "in vivo"}, "[22]": {"test": "AUC (0-t) in Beagle dog at 1 mg/kg,iv measured upto 24 hrs", "assay_type": "ADME, organism-based, Canis lupus familiaris", "set-up": "dose 1 mg/kg, time < 24 hrs, route iv", "details": "in vivo", "how_it_was_run": "(§2)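 Single iv dose: rats 2, 4 or 8 mg/kg by intravenous injection; Beagle dogs 1, 2 or 4 mg/kg by intravenous infusion. Plasma concentration–time data were analysed by sex and pooled. Reported parameters: Cmax, Tmax, AUC0−t, AUC0−∞, MRT0−∞, t1/2, CL, Vss, given as mean ± SD.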"}, "[23]": {"test": "Drug metabolism in monkey hepatocytes assessed as MDA-205 metabolite formation at 20 uM incubated for 180 mins", "assay_type": "ADME, cell-based, Macaca mulatta, Hepatocyte", "details": "rhesus monkey, 3 h"}, "[24]": {"test": "Cmax in male rat at 4 mg/kg,iv measured upto 24 hrs", "assay_type": "ADME, organism-based", "set-up": "time < 24 hrs, dose 4 mg/kg, route iv", "details": "in vivo", "how_it_was_run": "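Rats were given a single iv injection at 2, 4 or 8 mg/kg. Plasma parent drug and released docetaxel were followed over time. Cmax, Tmax, AUC, MRT, t1/2, CL and Vss were reported for males, females and all animals combined.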"}, "[25]": {"test": "Tmax in female Beagle dog at 1 mg/kg,iv measured upto 24 hrs", "assay_type": "ADME, organism-based, Canis lupus familiaris", "details": "in vivo"}, "[26]": {"test": "Tmax in Beagle dog at 2 mg/kg,iv measured upto 24 hrs", "assay_type": "ADME, organism-based, Canis lupus familiaris", "details": "in vivo"}, "[27]": {"test": "Toxicity in BALB/c mouse xenografted with mouse 4T1 cells assessed as decrease in body weight at 10 mg/kg,iv administrated once per week for 4 weeks", "assay_type": "organism-based", "details": "in vivo, 672 h"}, "[28]": {"test": "Half life in rat at 4 mg/kg,iv measured upto 24 hrs", "assay_type": "ADME, organism-based", "details": "in vivo"}, "[29]": {"test": "AUC (0-infinity) in female rat at 4 mg/kg,iv measured upto 24 hrs", "assay_type": "ADME, organism-based", "set-up": "time < 24 hrs, dose 4 mg/kg, route iv", "details": "in vivo", "how_it_was_run": "as §2"}, "[30]": {"test": "AUC (0-infinity) in male Beagle dog at 2 mg/kg,iv measured upto 24 hrs", "assay_type": "ADME, organism-based, Canis lupus familiaris", "set-up": "time < 24 hrs, dose 2 mg/kg, route iv", "details": "in vivo", "how_it_was_run": "as §2"}, "[31]": {"test": "Prodrug conversion in mouse plasma implanted with mouse 4T1 cells assessed as Tmax of docetaxel at 4 mg/kg,iv measured upto 72 hrs", "assay_type": "ADME, organism-based", "details": "in vivo"}, "Cytochrome P450 3A4": {"target": "Cytochrome P450 3A4 (Homo sapiens, UniProt P08684)", "sequence (P08684 whole entry)": "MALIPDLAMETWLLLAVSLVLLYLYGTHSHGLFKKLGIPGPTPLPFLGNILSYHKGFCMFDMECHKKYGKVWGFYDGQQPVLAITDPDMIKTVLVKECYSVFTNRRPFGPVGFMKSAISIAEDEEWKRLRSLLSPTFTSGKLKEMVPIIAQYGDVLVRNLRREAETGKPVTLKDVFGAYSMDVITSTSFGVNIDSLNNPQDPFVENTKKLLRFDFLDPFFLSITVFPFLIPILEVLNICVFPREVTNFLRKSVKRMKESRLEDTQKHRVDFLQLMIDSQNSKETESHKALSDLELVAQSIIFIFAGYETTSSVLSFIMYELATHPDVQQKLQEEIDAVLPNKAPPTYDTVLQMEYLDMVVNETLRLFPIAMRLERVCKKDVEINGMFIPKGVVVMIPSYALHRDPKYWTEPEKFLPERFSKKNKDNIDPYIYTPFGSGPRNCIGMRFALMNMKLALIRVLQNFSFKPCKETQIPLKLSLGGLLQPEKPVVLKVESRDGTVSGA", "test": "Inhibition of CYP3A4 in human liver microsomes using probe substrate at 0.1 to 100 uM in presence of NADPH", "assay_type": "ADME, Microsome", "details": "dose 0.1-100 µM"}}, "note": "Active and inactive are the calls of the source. The rule behind the calls is not given here.", "data": [{"smiles": "CC(=O)O[C@@]12CO[C@@H]1C[C@H](O)[C@@]1(C)C(=O)[C@H](O)C3=C(C)[C@@H](OC(=O)[C@H](O)[C@@H](NC(=O)OC(C)(C)C)c4ccccc4)C[C@@](O)([C@@H](OC(=O)c4ccccc4)[C@H]21)C3(C)C", "note": "[DOCETAXEL ANHYDROUS]", "values": [{"measurement": "Activity", "setting": "4T1 [1]", "value": 32.1, "unit": "%"}, {"measurement": "Activity", "setting": "4T1 [2]", "value": "inactive"}, {"measurement": "Activity", "setting": "4T1 [3]", "value": "Active"}, {"measurement": "Activity", "setting": "4T1 [4]", "value": "Active"}, {"measurement": "Activity", "setting": "4T1 [5]", "value": "inactive"}]}, {"smiles": "CC(=O)O[C@@]12CO[C@@H]1C[C@H](O)[C@@]1(C)C(=O)[C@H](O)C3=C(C)[C@@H](OC(=O)[C@H](OC(=O)CCC(=O)NCCCC[C@H](NC(=O)CC[C@@H](NC(=O)[C@H](C)NC(=O)/C=C/c4ccc(F)cc4Cl)C(N)=O)C(=O)O)[C@@H](NC(=O)OC(C)(C)C)c4ccccc4)C[C@@](O)([C@@H](OC(=O)c4ccccc4)[C@H]21)C3(C)C", "values": [{"measurement": "Activity", "setting": "4T1 [6]", "value": "Active"}, {"measurement": "Vd", "setting": "[7]", "value": 0.096, "unit": "L/kg"}, {"measurement": "Stability", "setting": "[8]", "value": "Stable"}, {"measurement": "Stability", "setting": "[9]", "value": "Stable"}, {"measurement": "Drug metabolism", "setting": "[10]", "value": "Metabolite_Detected"}, {"measurement": "half-life", "setting": "[11]", "value": 6.6, "unit": "min"}, {"measurement": "Activity", "setting": "4T1 [12]", "value": "Active"}, {"measurement": "Drug uptake", "setting": "[13]", "value": 1, "unit": "%"}, {"measurement": "Activity", "setting": "4T1 [14]", "value": "Active"}, {"measurement": "Activity", "setting": "[15]", "value": "Non-Toxic"}, {"measurement": "Drug metabolism", "setting": "[16]", "value": "Metabolite_Detected"}, {"measurement": "Stability", "setting": "[17]", "value": "Stable"}, {"measurement": "Tmax", "setting": "[18]", "value": 30, "unit": "min"}, {"measurement": "Tmax", "setting": "[19]", "value": 4.98, "unit": "min"}, {"measurement": "MRT", "setting": "[20]", "value": 52.8, "unit": "min"}, {"measurement": "half-life", "setting": "[21]", "value": 21.3, "unit": "min"}, {"measurement": "AUC(0-t) at 24 h", "setting": "[22]", "value": 1590, "unit": "ng·h/mL"}, {"measurement": "Drug metabolism", "setting": "[23]", "value": "Metabolite_Detected"}, {"measurement": "Cmax", "setting": "[24]", "value": 37900, "unit": "ng/mL"}, {"measurement": "Tmax", "setting": "[25]", "value": 30, "unit": "min"}, {"measurement": "Tmax", "setting": "[26]", "value": 30, "unit": "min"}, {"measurement": "Activity", "setting": "[27]", "value": "Toxic"}, {"measurement": "half-life", "setting": "[28]", "value": 10.6, "unit": "min"}, {"measurement": "AUC(0-inf)", "setting": "[29]", "value": 13000, "unit": "ng·h/mL"}, {"measurement": "AUC(0-inf)", "setting": "[30]", "value": 4890, "unit": "ng·h/mL"}, {"measurement": "Tmax", "setting": "[31]", "value": 1.8, "unit": "min"}, {"measurement": "inhibition (INH)", "setting": "Cytochrome P450 3A4", "value": "Not Active"}]}]}
